Measurements reported in ChEMBL document CHEMBL1154234, “Cytotoxic constituents of Soymida febrifuga from Myanmar” (J Nat Prod, 2009).

Assays:
Type in all cases: functional, cell-based
HeLa = test: Cytotoxicity against human HeLa cells after 72 hrs by MTT assay
Method in brief: (§1)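 Cells grown in MEMR with 10% FBS, 0.1% NaHCO3 and 1% antibiotic antimycotic; seeded 2 × 10^3/well and left 24 h at 37 °C, 5% CO2 to attach. Graded concentrations then added in medium for 72 h; MTT (0.5 mg/mL) for 2 h, formazan taken up in DMSO, absorbance at 550 nm. IC50 from means of three wells.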

[1] = Cytotoxicity against mouse B16-BL6 cells after 72 hrs by MTT assay; settings: B16-BL6, 72 h; method in brief: as §1
A549 = test: Cytotoxicity against human A549 cells after 72 hrs by MTT assay; settings: A549, 72 h; method in brief: as §1
PANC-1 = test: Cytotoxicity against human PANC1 cells in nutrient-deprived condition after 24 hrs by WST8 assay
Method in brief: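 PANC-1 seeded 2 × 10^4/well in DMEM, 24 h at 37 °C, 5% CO2; washed with PBS and switched to nutrient-deprived medium (or DMEM) with serial dilutions for 24 h. After PBS wash, DMEM with 10% WST-8 added for 3 h, absorbance at 450 nm. Viability vs blank and untreated control from three wells; PC50 reported.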

[2] = Cytotoxicity against mouse Colon 26-L5 cells after 72 hrs by MTT assay
Method in brief: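 Murine colon 26-L5 cells kept in RPMI 1640 with 10% FBS, 0.1% NaHCO3, 1% antibiotic antimycotic. Plated at 2 × 10^3/well, 24 h attachment at 37 °C, 5% CO2, then varying concentrations for 72 h. Read-out: MTT (0.5 mg/mL) 2 h, DMSO extraction, 550 nm; IC50 from means of three wells.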

HT-1080 = test: Cytotoxicity against human HT1080 cells after 72 hrs by MTT assay; settings: HT-1080, 72 h; method in brief: as §1

Structure (SMILES) | IC50 (HeLa) [µM] | IC50 [1] [µM] | IC50 (A549) [µM] | PC50 (PANC-1) [µM] | IC50 [2] [µM] | IC50 (HT-1080) [µM] | PC50 (PANC-1; Homo sapiens, PANC-1, 24 h) [µM]
COc1cc2c(cc1O)C[C@@H](Cc1ccc(O)cc1)CO2 | 37.8 | 75.4 | 19.1 | 63 | 22.2 | 17.5 | 
O=C(O)c1ccc(O)cc1 [PARABEN] | 36.2 | 63.3 | > 100 | >100 | 33.3 | > 100 | 
COc1ccc(CCC(=O)c2ccc(O)cc2)c(OC)c1 | > 100 | 55.5 | 89.5 | 83.2 | 32.2 | > 100 | 
COc1ccc(C[C@@H]2COc3cc(O)cc(O)c3C2=O)cc1 | > 100 | 64.3 | > 100 |  | 30.6 | > 100 | > 100
COc1cc(O)cc2c1OC[C@H](Cc1ccc(O)cc1)C2 | 65.6 | > 100 | > 100 | >100 | 49.5 | 70.2 | 
COc1cccc2c1C(=O)c1c(O)c3c(c(O)c1C2=O)C[C@@](O)(C(=O)CO)C[C@@H]3O[C@H]1C[C@H](N)[C@H](O)[C@H](C)O1 [DOXORUBICIN] |  | 3.07 | 0.84 |  | 3.12 | 0.41 | 
Oc1ccc(C[C@H]2COc3cc(O)ccc3C2)cc1 | > 100 | > 100 | > 100 | 79 | 44.5 | 79.6 | 
COc1cc2cc(Cc3ccc(O)cc3)c(=O)oc2cc1O | 69.5 | > 100 | 88.1 | 86.7 | 61.8 | 40.3 | 
Cc1c(O)ccc2c1O[C@@H](c1ccc(O)cc1)CC2 | 89.2 | 98.9 | 39.7 | 85.8 | 40.2 | 24.1 | 
COc1cc(O)cc(/C=C/c2ccc(O)cc2)c1 | 48.4 | > 100 | 91.8 | 71.4 | 35.8 | 89.1 | 
O=C(CCc1ccc(O)cc1O)c1ccc(O)cc1 | > 100 | > 100 | > 100 | >100 | > 100 | > 100 | 
COc1ccc2c(c1)O[C@H](c1ccc(O)cc1)CC2 | > 100 | 40.8 | > 100 | 74 | 52.8 | > 100 | 
O=C(/C=C/c1ccccc1)c1ccc(O)cc1O [2',4'-DIHYDROXYCHALCONE] | 24.4 | > 100 | 23.2 | 19 | 4.71 | 17 | 
O=c1[nH]cc(F)c(=O)[nH]1 [FLUOROURACIL] | 0.44 | 7.39 | 5.91 |  | 0.41 | 8.58 | 
COc1cc(O)c(C)c2c1CC[C@H](c1ccc(O)cc1)O2 | 74 | 89.1 | 35.5 | 70.1 | 59.1 | 37 | 
COc1cc(O)cc(OC)c1CCC(=O)c1ccc(O)cc1 | 49 | 84.4 | 42.9 | 69.7 | 40.2 | 67.2 | 
O=C(/C=C/c1ccccc1O)c1ccc(O)cc1O | 89.1 | > 100 | 89.9 | >100 | 28.9 | 40.4 | 
COc1cc(C(O)C(O)CO)ccc1O (centres undefined) [GUAIACYL GLYCEROL] | > 100 | > 100 | > 100 | >100 | 96.9 | > 100 | 
COc1ccc(CCC(=O)c2ccc(O)cc2)c(O)c1 | 46.1 | 57.8 | 12 | >100 | 81.4 | > 100 | 
COc1cc(O)ccc1C(=O)/C=C/c1ccc(O)cc1 | 33.3 | 49.9 | 66.5 | >100 | 14.1 | 26.7 | 
Oc1ccc([C@H]2CCc3ccc(O)cc3O2)cc1 [TUPICHINOL C] | 93.4 | > 100 | 94 | >100 | 43.9 | 50.1 | 
COc1ccc(C(=O)CCc2c(OC)cc(O)cc2OC)cc1 | > 100 | 70.1 | > 100 | 85.7 | 68.1 | > 100 | 
COc1cc(/C=C/c2ccc(O)cc2)cc(OC)c1 [PTEROSTILBENE] | 9.43 | 15.9 | 71.7 | 44.4 | 2.96 | 93.4 | 
O=C1c2ccc(O)cc2OC[C@H]1Cc1ccc(O)cc1 | > 100 | 99.6 | > 100 | >100 | 69.3 | > 100 | 
COc1c(O)cc2c(c1O)C(=O)[C@H](Cc1ccc(O)cc1)CO2 | > 100 | > 100 | > 100 | >100 | 89.5 | 96.2 | 
O=C1C[C@@H](c2ccccc2)Oc2cc(O)cc(O)c21 [PINOCEMBRIN] | > 100 | > 100 | > 100 | 72.9 | 71 | 72.8 | 
O=C1c2c(O)cc(O)cc2OC[C@H]1Cc1ccc(O)cc1 | > 100 | > 100 | > 100 | >100 | 57.8 | > 100 | 
